A short description of test [1]: Inhibition of porcine CEase using para-nitrophenyl butyrate as substrate preincubated with substrate for 5 mins followed by enzyme addition by spectrophotometric method. Details: species or system Sus scrofa. In a few lines: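 Porcine cholesterol esterase (10 ng mL–1 final) was assayed in pH 7.0 phosphate/NaCl buffer with 6 mM taurocholate, 3% acetonitrile, and 20 μM p-nitrophenyl butyrate at 25 °C. Test compounds in DMSO were preincubated 5 min, then the enzyme was added and A405 was monitored. IC50 came from four concentrations (1, 5, 10, 25 nM), with means of triplicates.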

Test [2] is filed under the species Sus scrofa. Put plainly: Inhibition of porcine CEase at 50 nM using para-nitrophenyl butyrate as substrate preincubated with substrate for 5 mins followed by enzyme addition by spectrophotometric method relative to control.
Test [3] is filed under the species Sus scrofa. In words: Mixed-type inhibition of porcine CEase at 1 to 50 nM using para-nitrophenyl butyrate as substrate preincubated with substrate for 5 mins followed by enzyme addition by Lineweaver-Burk plot analysis.

The source made the active and inactive calls. No cut-off for these calls is given here. Some results are limits rather than exact numbers.

Consider `O=c1cc(-c2ccc(C(F)(F)F)cc2F)oc2ccc3ccccc3c12`, for which half-maximal inhibition in test [1] (IC50) was put at 23.1 nM. Besides, in the test filed under Sus scrofa [2], the inhibition is above 60%.

Compound `O=c1cc(-c2ccc([N+](=O)[O-])cc2)oc2ccc3ccccc3c12` registered an IC50 in test [1] of 18 nM. The inhibition in the test listed under Sus scrofa [2] was above 60%.

In turn, `O=c1cc(-c2ccc(CCl)cc2)oc2ccc3ccccc3c12` came in with an IC50 in test [1] of 22.2 nM. Further, the inhibition in the test filed under Sus scrofa [2] is above 60%.

In test [1], `O=c1cc(-c2cccc(CCl)c2)oc2ccc3ccccc3c12` gave an IC50 of 20.1 nM. In the test filed under Sus scrofa [2], this compound yielded an inhibition above 60%.

On to `O=c1cc(-c2ccc(F)cc2)oc2ccc3ccccc3c12`, for which the IC50 in test [1] amounted to 4.5 nM. This compound registered an inhibition in the test filed under Sus scrofa [2] above 60%.

In test [1], `O=c1cc(-c2ccc(F)c(F)c2)oc2ccc3ccccc3c12` yielded an IC50 of 1.15 nM. Further, the inhibition in the test filed under Sus scrofa [2] is above 60%.

With `O=c1cc(-c2cccc(Cl)c2Cl)oc2ccc3ccccc3c12`, in test [1], half-maximal inhibition (IC50) was put at 0.73 nM. Further, the inhibition result in the test filed under Sus scrofa [3] is “Active”. In the test filed under Sus scrofa [2], the inhibition is above 60%.

For the compound `O=c1cc(-c2cc(F)cc(C(F)(F)F)c2)oc2ccc3ccccc3c12`, in test [1], the IC50 came out at 29.1 nM. In the test filed under Sus scrofa [2], the inhibition is above 60%.

As to `O=c1cc(-c2ccc(I)cc2)oc2ccc3ccccc3c12`, in test [1], the half-inhibitory concentration (IC50) was found to be 13.1 nM. In the test filed under Sus scrofa [2], this compound showed an inhibition above 60%.

In test [1], `O=c1cc(-c2cccc(Cl)c2)oc2ccc3ccccc3c12` returned an IC50 of 0.83 nM. In the test filed under Sus scrofa [2], this compound yielded an inhibition above 60%.

The compound `O=c1cc(-c2cccc([N+](=O)[O-])c2)oc2ccc3ccccc3c12` returned an IC50 in test [1] of 16.4 nM. This compound also yielded an inhibition in the test filed under Sus scrofa [2] above 60%.

In test [1], `CCOP(=O)(OCC)Oc1cc(O)c2c(=O)cc(-c3ccccc3)oc2c1` showed an IC50 of 0.72 nM.

Take `O=c1cc(-c2cc(F)ccc2F)oc2ccc3ccccc3c12`: in test [1], the IC50 came to 1.08 nM. Moreover, the inhibition in the test filed under Sus scrofa [2] was above 60%.

In the case of `O=c1cc(-c2ccccc2Br)oc2ccc3ccccc3c12`, the midpoint of inhibition in test [1], the IC50, lay at 4.69 nM. In the test listed under Sus scrofa [2], this compound showed an inhibition above 60%.

`O=c1cc(-c2cc(F)cc(F)c2)oc2ccc3ccccc3c12`: in test [1], it took 0.99 nM to reach half-maximal inhibition (IC50). For the same compound, in the test listed under Sus scrofa [2], the inhibition is above 60%.

Turning to `O=c1cc(-c2c(F)cccc2C(F)(F)F)oc2ccc3ccccc3c12`, in test [1], the 50% inhibitory concentration (IC50) stood at 29.2 nM. Further, the inhibition in the test filed under Sus scrofa [2] is above 60%.

In test [1], `O=c1cc(-c2ccccc2I)oc2ccc3ccccc3c12` gave an IC50 of 9.55 nM. For the same compound, in the test filed under Sus scrofa [2], the inhibition was above 60%.

For `O=c1cc(-c2ccccc2)oc2ccc3ccccc3c12` [BETA-NAPHTHOFLAVONE], inhibition in test [1] was half-maximal at 51.1 nM (IC50).

`O=c1cc(-c2cc(F)ccc2C(F)(F)F)oc2ccc3ccccc3c12` registered an IC50 in test [1] of 27.8 nM. The inhibition in the test filed under Sus scrofa [2] was above 60%.

As to `O=c1cc(-c2ccc(F)cc2F)oc2ccc3ccccc3c12`, in test [1], the IC50 is 1.46 nM. The inhibition in the test filed under Sus scrofa [2] is above 60%.

Regarding `O=c1cc(-c2cccc(F)c2)oc2ccc3ccccc3c12`, the 50% inhibitory concentration (IC50) in test [1] was 3.9 nM. In addition, in the test filed under Sus scrofa [2], the inhibition was above 60%.

With `O=c1cc(-c2ccc(Br)cc2)oc2ccc3ccccc3c12`, the IC50 in test [1] came to 8.15 nM. The inhibition in the test filed under Sus scrofa [2] was above 60%.

`O=c1cc(-c2cccc(Br)c2)oc2ccc3ccccc3c12` had an IC50 in test [1] of 6.01 nM. In the test filed under Sus scrofa [2], the inhibition was above 60%.

As to `O=c1cc(-c2cc([N+](=O)[O-])cc([N+](=O)[O-])c2)oc2ccc3ccccc3c12`, half-maximal inhibition in test [1] (IC50) required 9.8 nM. The same compound gave an inhibition in the test listed under Sus scrofa [2] above 60%.

In test [1], `O=c1cc(-c2ccccc2F)oc2ccc3ccccc3c12` had a concentration for half-maximal inhibition (IC50) of 2.59 nM. Besides, in the test listed under Sus scrofa [2], the inhibition is above 60%.

In test [1], `O=c1cc(-c2ccccc2C(F)(F)F)oc2ccc3ccccc3c12` gave an IC50 of 31.4 nM. In the test listed under Sus scrofa [2], this compound had an inhibition above 60%.

Take `O=c1cc(-c2c(F)cccc2F)oc2ccc3ccccc3c12`: the midpoint of inhibition in test [1], the IC50, lay at 1.19 nM. In the test filed under Sus scrofa [2], this compound came in with an inhibition above 60%.

The values above are taken from ChEMBL document CHEMBL4257477, “5,6-Benzoflavones as cholesterol esterase inhibitors: synthesis, biological evaluation and docking studies” (Medchemcomm, 2018).
